The structures appear in SMILES notation. Marks after values point to notes of the source that are not given here.

Data set [1] in a line: Oral dose pharmacokinetics. The conditions noted are these: rat; for AUC(0-t) / Kp / Kp at 24 h / Cmax: male, Sprague-Dawley, po, 2 mg/kg; for Kp / Kp at 24 h: brain/plasma; for Cmax (brain): oral 2 mg/kg, Table 1. In kind it is in vivo, Sprague–Dawley rats. The method, boiled down: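 Adult male Sprague–Dawley rats, cassette dosing by oral gavage at 2.0 mg/kg (0.4 mg/mL in 0.25% methyl cellulose/water), n=3 per time point (15 min, 40 min, 2 h, 6 h, 24 h). Under ketamine/xylazine i.p., blood taken by cardiac puncture and brains collected. Brain homogenised in methanol; plasma and brain extracts cleaned up by solid-phase extraction and quantified by UPLC–MS/MS. Values are means.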

A further data set is described as follows: Partition coefficient. In kind it is physicochemical. As to conditions: n-octanol/water, shake flask. An outline of the steps: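 Miniaturised shake flask. Octanol stock (1000 μg/mL) mixed with presaturated n-octanol and presaturated water, shaken overnight at 500 rpm, then centrifuged 20 min at 16 000 RCF. Both layers read by UV absorbance at 300 nm against calibration curves; run in triplicate.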

Data set [2] deals with pentylenetetrazol-induced clonic and tonic convulsions in mice. Nature of the data set: PTZ seizures after oral dosing in mice. In kind it is in vivo, C57BL/6N mice. As to conditions: for peak time of efficacy / effect on latency to produce convulsions: 10 mg/kg oral, 70 mg/kg PTZ; for effect on latency to produce convulsions: 2 to 8 h after dosing; for lethality/number tested, 2 h: 2 h pretreatment; for lethality/number tested, 2 h / lethality/number tested, 4 h / lethality/number tested, 8 h: 60 min observation. The method, boiled down: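 Male C57BL/6N mice dosed orally (1% carboxymethylcellulose, 10 mL/kg). After the pretreatment interval, PTZ 70 mg/kg s.c. in 0.9% NaCl. Lethality and latency to death recorded over 60 min. Deaths compared with the vehicle + PTZ group by Fisher's exact test; n=6–7 per group.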

A short description of data set [3]: Thermodynamic equilibrium solubility in water and other solvents. It counts as physicochemical. The conditions noted are these: spectroscopic method.
The nature of a further data set: Kinetic. In kind it is physicochemical. As to conditions: water, 37 °C.
The mark [4] stands for this setting: oral, 4 h pretreatment, PTZ 70 mg/kg.
Setting [5] is: oral, 8 h pretreatment, PTZ 70 mg/kg.

In turn, `C#Cc1ccc2c(c1)C(c1ccccn1)=NCc1c(-c3cnco3)ncn1-2` [KRM-II-81, 5-(8-Ethynyl-6-(pyridin-2-yl)-4H-benzo[f]imidazo[1,5-a][1,4]diazepin-3-yl)oxazole] had an AUC(0-t) in data set [1] (brain) of 2.69 µM·h. In data set [1], the Kp was found to be 0.32, the Kp at 24 h came to 0.77 and the “Cmax (brain)” value came to 594.2 nM. In data set [1] (plasma), this molecule yielded an AUC(0-t) of 3.59 µM·h and a Cmax of 1830 nM. For the same molecule, the “log P” value in the data set “Partition coefficient” amounted to 1.763 ± 0.12. For the same molecule, in data set [2], the “peak time of efficacy” value was “about 2 h” and the “effect on latency to produce convulsions” value is listed as “approximately a doubling of the latency to produce convulsions”. In addition, in data set [2] (oral, PTZ 70 mg/kg), the “lethality/number tested, 2 h” value was 0/6 ^a. Besides, the “lethality/number tested, 4 h” value in data set [2] (setting [4]) is reported as 0/6 ^a. Also, the “lethality/number tested, 8 h” value in data set [2] (setting [5]) is given as 0/6 ^a.

Turning to `C#Cc1ccc2c(c1)C(c1ccccn1)=NCc1c(-c3cnco3)ncn1-2.Cl` [KRM-II-81·HCl, 2-(8-Ethynyl-3-(oxazol-5-yl)-4H-benzo[f]imidazo[1,5-a][1,4]diazepin-6-yl)pyridin-1-ium Chloride], the “improvement in water solubility, salt form vs free base” value in data set [3] was “Approximately 13 fold”. For the same molecule, the AUC(0-t) in data set [1] (brain) was 2.66 µM·h. Besides, in data set [1], the Kp was found to be 0.52, the Kp at 24 h stood at 1 and the “Cmax (brain)” value is 689.1 nM. In data set [1] (plasma), this molecule yielded an exposure AUC(0-t) of 2.66 µM·h and a Cmax of 1320 nM. Also, in the data set “Partition coefficient”, the “log P” value came to 0.53 ± 0.06. Moreover, the “persistence in solution state (supersaturation) vs free base” value in the data set “Kinetic” is “remain in the solution state for a longer period of time”. In addition, in data set [2], the “peak time of efficacy” value is reported as “about 2 h” and the “effect on latency to produce convulsions” value is reported as “approximately a doubling of the latency to produce convulsions”. The “lethality/number tested, 2 h” value in data set [2] (oral, PTZ 70 mg/kg) was 0/6 ^a. In data set [2] (setting [4]), the “latency to death, 4 h” value is 15.68 s and the “lethality/number tested, 4 h” value is recorded as 1/6. In data set [2] (setting [5]), the “latency to death, 8 h” value was 43.00 s and the “lethality/number tested, 8 h” value is 1/6.

These data come from PMC9366947 (ACS Omega, 2022).
